Source: ChEMBL document CHEMBL4706662, “Design and Evaluation of Peptide Dual-Agonists of GLP-1 and NPY2 Receptors for Glucoregulation and Weight Loss with Mitigated Nausea and Emesis” (J Med Chem, 2021)
Active and inactive are the calls of the source. The rule behind the calls is not given here. Square brackets hold non-standard residues; d marks the D form. Peptide text beside a SMILES is read from it. ξ: configuration not given here. ξF = NC(Cc1ccccc1)C(=O)O

Columns and labels:
[1] = molecular target: T1, Glucagon-like peptide 1 receptor (Homo sapiens, UniProt P43220); test: Agonist activity at human GLP-1R expressed in HEK293 cells assessed as stimulation of cAMP accumulation by FRET assay; format: functional, cell-based
T1 sequence (P43220 whole entry): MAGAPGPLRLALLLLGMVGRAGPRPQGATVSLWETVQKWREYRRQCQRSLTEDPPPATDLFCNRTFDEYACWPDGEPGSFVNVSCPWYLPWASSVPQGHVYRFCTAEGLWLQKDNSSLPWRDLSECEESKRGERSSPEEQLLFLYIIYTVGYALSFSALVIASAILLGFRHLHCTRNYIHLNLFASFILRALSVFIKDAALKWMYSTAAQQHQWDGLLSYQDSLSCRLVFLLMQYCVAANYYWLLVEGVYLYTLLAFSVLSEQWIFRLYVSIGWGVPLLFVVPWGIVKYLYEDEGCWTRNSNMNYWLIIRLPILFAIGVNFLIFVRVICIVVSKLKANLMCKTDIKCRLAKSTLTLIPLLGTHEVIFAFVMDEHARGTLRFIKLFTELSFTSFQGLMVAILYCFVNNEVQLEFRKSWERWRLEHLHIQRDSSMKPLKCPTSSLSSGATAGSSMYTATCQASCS

[2] = molecular target: T1, Glucagon-like peptide 1 receptor; test: Displacement of GLP-1-red from human GLP-1R expressed in CHO-K1 cells by fluorescent competitive binding assay; format: cell-based
[3] = molecular target: T2, Neuropeptide Y receptor type 2 (Homo sapiens, UniProt P49146); test: Agonist activity at human NPY2R expressed in HEK293 cells assessed as inhibition of adenosine-induced stimulation of cAMP accumulation by FRET assay; format: functional, cell-based
T2 sequence (P49146 whole entry): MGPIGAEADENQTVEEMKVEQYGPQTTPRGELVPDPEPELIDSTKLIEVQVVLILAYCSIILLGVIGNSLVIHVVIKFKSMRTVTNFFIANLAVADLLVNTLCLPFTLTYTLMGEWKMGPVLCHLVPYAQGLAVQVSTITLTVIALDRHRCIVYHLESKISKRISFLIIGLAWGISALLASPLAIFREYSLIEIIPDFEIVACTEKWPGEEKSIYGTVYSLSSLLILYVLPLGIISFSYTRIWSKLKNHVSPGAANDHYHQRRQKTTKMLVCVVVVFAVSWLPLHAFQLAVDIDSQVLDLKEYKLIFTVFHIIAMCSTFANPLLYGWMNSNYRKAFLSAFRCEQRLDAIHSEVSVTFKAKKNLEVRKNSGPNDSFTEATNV

[4] = molecular target: T3, Glucagon-like peptide 1 receptor (Rattus norvegicus, UniProt P32301); test: Agonist activity at rat GLP-1R expressed in HEK293 cells assessed as stimulation of cAMP accumulation by FRET assay; format: functional, cell-based
T3 sequence (P32301 whole entry): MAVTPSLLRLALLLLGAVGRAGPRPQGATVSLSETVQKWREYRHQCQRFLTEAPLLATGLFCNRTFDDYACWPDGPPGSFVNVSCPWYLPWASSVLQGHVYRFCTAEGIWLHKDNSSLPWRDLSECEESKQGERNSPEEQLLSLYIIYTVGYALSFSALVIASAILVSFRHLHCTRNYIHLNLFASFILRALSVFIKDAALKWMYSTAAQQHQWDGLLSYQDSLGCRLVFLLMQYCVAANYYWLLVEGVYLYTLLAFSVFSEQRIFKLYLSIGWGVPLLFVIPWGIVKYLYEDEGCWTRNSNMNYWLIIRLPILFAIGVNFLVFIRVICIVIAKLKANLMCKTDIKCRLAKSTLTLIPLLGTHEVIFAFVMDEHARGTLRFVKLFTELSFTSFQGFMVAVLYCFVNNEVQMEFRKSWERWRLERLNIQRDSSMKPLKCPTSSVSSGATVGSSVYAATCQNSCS

Glucagon receptor = Glucagon receptor (Rattus norvegicus, UniProt P30082); test: Agonist activity at rat glucagon receptor expressed in HEK293 cells assessed as stimulation of cAMP accumulation by FRET assay; format: functional, cell-based
Glucagon receptor, sequence (P30082 whole entry): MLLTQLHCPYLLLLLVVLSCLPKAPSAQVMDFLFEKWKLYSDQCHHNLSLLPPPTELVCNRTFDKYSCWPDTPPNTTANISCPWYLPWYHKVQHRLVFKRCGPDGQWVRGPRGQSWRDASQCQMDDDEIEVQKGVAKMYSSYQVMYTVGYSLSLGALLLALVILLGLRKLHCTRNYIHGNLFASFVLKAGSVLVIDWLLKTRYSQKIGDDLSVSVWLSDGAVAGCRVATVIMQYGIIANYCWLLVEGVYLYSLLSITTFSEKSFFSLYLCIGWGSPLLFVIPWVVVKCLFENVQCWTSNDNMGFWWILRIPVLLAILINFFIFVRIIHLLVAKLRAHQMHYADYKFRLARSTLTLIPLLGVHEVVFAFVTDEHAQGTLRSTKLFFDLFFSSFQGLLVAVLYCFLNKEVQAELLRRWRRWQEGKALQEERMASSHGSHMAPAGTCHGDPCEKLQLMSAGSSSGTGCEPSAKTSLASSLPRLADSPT

[5] = molecular target: T4, Neuropeptide Y receptor type 1 (Homo sapiens, UniProt P25929); test: Agonist activity at human NPY1R expressed in HEK293 cells assessed as inhibition of adenosine-induced stimulation of cAMP accumulation by FRET assay; format: functional, cell-based
T4 sequence (P25929 whole entry): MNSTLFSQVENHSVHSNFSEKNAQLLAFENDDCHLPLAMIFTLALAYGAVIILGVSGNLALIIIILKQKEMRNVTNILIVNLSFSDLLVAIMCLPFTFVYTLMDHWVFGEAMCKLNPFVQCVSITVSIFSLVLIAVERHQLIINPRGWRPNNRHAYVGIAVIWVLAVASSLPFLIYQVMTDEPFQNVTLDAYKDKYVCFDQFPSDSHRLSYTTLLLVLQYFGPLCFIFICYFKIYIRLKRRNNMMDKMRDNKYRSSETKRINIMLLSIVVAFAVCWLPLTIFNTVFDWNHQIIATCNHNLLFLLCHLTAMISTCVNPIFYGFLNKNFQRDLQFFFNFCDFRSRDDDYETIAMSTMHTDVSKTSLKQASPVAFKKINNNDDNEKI

Rattus norvegicus [6] = test: Suppression of blood glucose level in prediabetic Sprague-Dawley rat model of DIO assessed as reduction in post-dextrose bolus blood glucose at 10 nmol/kg dosed daily for 5 days by IPGTT method; format: functional, organism-based; settings: time 5.0 day
Rattus norvegicus [7] = test: Suppression of cumulative food intake in lean Sprague-Dawley rat at 0.3 to 60 nmol/kg dosed daily for 2 days; format: functional, organism-based; settings: dose 0.3-60 nmol/kg, time 2.0 day
Rattus norvegicus [8] = test: Suppression of body weight in Sprague-Dawley rat model of DIO at 10 nmol/kg dosed daily for 5 days; format: functional; settings: time 5 day
[9] = molecular target: T1, Glucagon-like peptide 1 receptor; test: Agonist activity at human GLP-1R expressed in HEK293 cells assessed as stimulation of cAMP accumulation in presence of GLP-1R antagonist exendin9-39 by FRET assay; format: functional, cell-based
Procedure, shortened: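 HEK293 cells stably expressing human GLP-1R, transduced with H188 cAMP FRET reporter (16 h, MOI 25), read in SES (pH 7.4, 11 mM glucose, 0.1% BSA). Antagonist Ex(9–39) added 20 min before agonist. Excitation 435 nm; 485/535 emission ratio baseline-normalized, read in real time. Triplicate independent runs; EC50 by nonlinear regression of peak FRET values.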

Suncus murinus [10] = test: Improvement in glucose clearance in musk shrew at 10 nmol/kg, ip measured 20 to 60 mins following glucose administration by IPGTT method; format: functional, organism-based; settings: time 20-60 min
Procedure, shortened: (§1)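 Male musk shrews (~8 months, 60–65 g, n = 9), within-subject counterbalanced. Baseline tail glucose by glucometer, then IP drug or saline (1 mL/100 g); 30 min later IP glucose 2 g/kg, glucose read at 20, 40, 60 and 120 min.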

[11] = Intrinsic clearance in Sprague-Dawley rat liver microsomes at 30 uM in presence of NADPH by HPLC analysis; format: ADME, Microsome
[12] = molecular target: T5, Neuropeptide Y receptor type 2 (Homo sapiens) (UniProt P49146); test: Agonist activity at human NPY2R expressed in HEK293 cells assessed as inhibition of adenosine-induced stimulation of cAMP accumulation in presence of NPY2-R antagonist […] by FRET assay; format: functional, cell-based
T5 sequence (whole entry): T2 sequence (P49146 whole entry)

[13] = Half life in Sprague-Dawley rat liver microsomes at 30 uM in presence of NADPH by HPLC analysis; format: ADME, Microsome
Pancreatic islet [14] = test: Stimulation of glucose stimulated insulin secretion in rat pancreatic islets at 50 nM in presence of 10 mM glucose incubated for 60 mins; format: functional, tissue-based
Pancreatic islet [15] = test: Stimulation of glucose stimulated insulin secretion in rat pancreatic islets at 50 nM in presence of 3 mM glucose incubated for 60 mins; format: functional, tissue-based
Suncus murinus [16] = test: Improvement in glucose clearance in musk shrew assessed as increase in plasma glucose clearing rate at 10 nmol/kg, ip measured 20 to 60 mins following glucose administration by IPGTT method; format: functional, organism-based; settings: time 20-60 min; procedure, shortened: as §1
Rattus norvegicus [17] = test: Suppression of food intake in Sprague-Dawley rat model of DIO at 10 nmol/kg dosed daily for 5 days; format: functional, organism-based; settings: time 5.0 day
[18] = Toxicity in musk shrew assessed as induction of emesis at 10 to 60 nmol/kg, ip measured after 120 mins; format: organism-based; settings: suncus murinus, in vivo, 2 h, dose 10-60 nmol/kg
Rattus norvegicus [19] = test: Suppression of cumulative food intake in lean Sprague-Dawley rat at 10 to 20 nmol/kg dosed daily for 2 days relative to control; format: functional; settings: dose 10-20 nmol/kg, time 2 day
Rattus norvegicus [20] = test: Suppression of fasting blood glucose in Sprague-Dawley rat model of DIO at 10 nmol/kg dosed daily for 5 days; format: functional, organism-based; settings: time 5.0 day
[21] = Toxicity in lean Sprague-Dawley rat assessed as induction at 0.3 to 60 nmol/kg dosed daily for 2 days by kaolin consumption assay; settings: in vivo, 48 h
Rattus norvegicus [22] = test: Effect on glucose clearance in Sprague-Dawley rat model of DIO at 10 nmol/kg dosed daily for 5 days; format: functional, organism-based; settings: time 5.0 day

## CC[C@H](C)[C@H](NC(=O)C(Cc1ccccc1)NC(=O)[C@H](CC(C)C)NC(=O)[C@H](CCCNC(=N)N)NC(=O)[C@@H](NC(=O)[C@H](C)NC(=O)[C@H](CCC(=O)O)NC(=O)[C@H](CCC(=O)O)NC(=O)[C@H](CCC(=O)O)NC(=O)[C@H](CCSC)NC(=O)[C@H](CCC(N)=O)NC(=O)[C@H](CCCCN)NC(=O)[C@H](CO)NC(=O)[C@H](CC(C)C)NC(=O)[C@H](CC(=O)O)NC(=O)[C@H](CO)NC(=O)[C@@H](NC(=O)[C@H](Cc1ccccc1)NC(=O)[C@@H](NC(=O)CNC(=O)[C@H](CCC(N)=O)NC(=O)[C@H](CO)NC(=O)[C@@H](N)Cc1cnc[nH]1)[C@@H](C)O)[C@@H](C)O)C(C)C)C(=O)N[C@@H](CCC(=O)O)C(=O)N[C@@H](Cc1c[nH]c2ccccc12)C(=O)N[C@@H](CC(C)C)C(=O)N[C@@H](CCCCN)C(=O)N[C@@H](CC(N)=O)C(=O)NCC(=O)NCC(=O)N1CCC[C@@H]1C(=O)N[C@@H](CO)C(=O)N[C@@H](CCCNC(=N)N)C(=O)N[C@@H](Cc1cnc[nH]1)C(=O)N[C@@H](Cc1ccc(O)cc1)C(=O)N[C@@H](CC(C)C)C(=O)N[C@@H](CC(N)=O)C(=O)N[C@@H](CC(C)C)C(=O)N[C@H](C(=O)N[C@H](C(=O)N[C@@H](CCCNC(=N)N)C(=O)N[C@@H](CCC(N)=O)C(=O)N[C@@H](CCCNC(=N)N)C(=O)N[C@@H](Cc1ccc(O)cc1)C(=O)O)[C@@H](C)O)C(C)C (some centres undefined)
[1]; hek293
  EC50: 0.00024 µM
[2]; cho-k1
  IC50: 0.0275 µM
[3]; hek293
  IC50: 0.032 µM
[4]; hek293
  EC50: 0.00012 µM
Glucagon receptor; hek293
  EC50: 0.03 µM

## CC[C@H](C)[C@H](NC(=O)C(Cc1ccccc1)NC(=O)[C@H](CC(C)C)NC(=O)[C@H](CCCNC(=N)N)NC(=O)[C@@H](NC(=O)[C@H](C)NC(=O)[C@H](CCC(=O)O)NC(=O)[C@H](CCC(=O)O)NC(=O)[C@H](CCC(=O)O)NC(=O)[C@H](CCSC)NC(=O)[C@H](CCC(N)=O)NC(=O)[C@H](CCCCN)NC(=O)[C@H](CO)NC(=O)[C@H](CC(C)C)NC(=O)[C@H](CC(=O)O)NC(=O)[C@H](CO)NC(=O)[C@@H](NC(=O)[C@H](Cc1ccccc1)NC(=O)[C@@H](NC(=O)CNC(=O)[C@H](CCC(N)=O)NC(=O)[C@H](CO)NC(=O)[C@@H](N)Cc1cnc[nH]1)[C@@H](C)O)[C@@H](C)O)C(C)C)C(=O)N[C@@H](CCC(=O)O)C(=O)N[C@@H](Cc1c[nH]c2ccccc12)C(=O)N[C@@H](CC(C)C)C(=O)N[C@@H](CCCCN)C(=O)N[C@@H](CC(N)=O)C(=O)N[C@@H](CCCNC(=N)N)C(=O)N[C@@H](Cc1cnc[nH]1)C(=O)N[C@@H](Cc1ccc(O)cc1)C(=O)N[C@@H](CC(C)C)C(=O)N[C@@H](CC(N)=O)C(=O)N[C@@H](CC(C)C)C(=O)N[C@H](C(=O)N[C@H](C(=O)N[C@@H](CCCNC(=N)N)C(=O)N[C@@H](CCC(N)=O)C(=O)N[C@@H](CCCNC(=N)N)C(=O)N[C@@H](Cc1ccc(O)cc1)C(=O)O)[C@@H](C)O)C(C)C (some centres undefined) (H-HSQGTFTSDLSKQMEEEAVRL[ξF]IEWLKNRHYLNLVTRQRY-OH)
[1]
  EC50: 0.000533 µM
[2]
  IC50: 0.321 µM
[3]
  IC50: 0.061 µM
Glucagon receptor
  EC50: > 3 µM

## H-HSQGTFTSDLSKQMEEEAVRLFIEWLKNRYYASLRRHYLNLVTRQRY-NH2
[2]
  IC50: > 1 µM
[5]
  IC50: 0.082 µM
Glucagon receptor
  EC50: > 3 µM

## H-HSQGTFTSDLSKQMEEWAVRLFIEWLKNGGPSRYYASLRRHYLNLVTRQRY-NH2
[1]
  EC50: 0.0023 µM
[2]
  IC50: > 1 µM
[3]
  IC50: 0.025 µM
Glucagon receptor
  EC50: > 3 µM

## H-H[dS]QGTFTSDLSKYLEEEAVREFIAWLKNGGPSRHYLNLVTRQRY-NH2
Rattus norvegicus [6]
  Activity: Active
Rattus norvegicus [7]
  Activity: Dose-dependent effect
Rattus norvegicus [8]
  Activity: 5%
[1]
  EC50: 0.00033 µM
[9]
  Activity: inactive
Suncus murinus [10]
  Activity: Active
[2]
  IC50: 0.113 µM
[11]
  microsomal CLint at 30 µM: 32.5 µL/min/mg
[12]
  Activity: inactive
[13]
  half-life at 30 µM: 2.27 h
Pancreatic islet [14]
  Activity: Active
Pancreatic islet [15]
  Activity: inactive
Suncus murinus [16]
  Activity: Active
Rattus norvegicus [17]
  Activity: Active
[18]
  Activity: Non-Toxic
Rattus norvegicus [19]
  Activity: 71.4%
Rattus norvegicus [20]
  Activity: Active
[3]
  IC50: 0.01 µM
[4]
  EC50: 0.00048 µM
[21]
  Activity: Non-Toxic
[5]
  IC50: 0.027 µM
Glucagon receptor
  EC50: > 3 µM
Rattus norvegicus [22]
  Activity: Active
